Screening data (PubChem)
PMI act – activators of human PMI, primary screen, biochemical, fluorescence intensity, near-Km mannose 6-phosphate; AID 1214, 2008; purified human PMI, coupled resazurin fluorescence, 20 min; stronger effect = higher value; 1 = vehicle control, 0 substrate-free wells; Mannose-6-phosphate isomerase (Homo sapiens), P34949; actives 0.005% (n = 190,000); activation factor at 20 µM;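 active = activation factor of 2 or more at 20 µM, relative to plate controls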
Target sequence (P34949 whole entry, looked up): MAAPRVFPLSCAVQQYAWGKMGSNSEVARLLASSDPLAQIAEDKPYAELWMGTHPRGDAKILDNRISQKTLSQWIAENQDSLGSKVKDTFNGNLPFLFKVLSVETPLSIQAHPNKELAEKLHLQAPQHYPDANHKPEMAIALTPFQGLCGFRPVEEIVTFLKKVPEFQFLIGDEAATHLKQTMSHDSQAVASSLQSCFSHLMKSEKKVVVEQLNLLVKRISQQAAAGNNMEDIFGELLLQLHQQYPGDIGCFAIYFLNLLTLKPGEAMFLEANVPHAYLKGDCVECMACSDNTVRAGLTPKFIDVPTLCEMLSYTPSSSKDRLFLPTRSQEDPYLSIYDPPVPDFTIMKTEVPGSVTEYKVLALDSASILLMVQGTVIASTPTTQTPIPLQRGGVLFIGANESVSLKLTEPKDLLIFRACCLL
PMI act hi M6P – human PMI activators, high substrate, primary screen, biochemical, fluorescence intensity, near-saturating mannose 6-phosphate; Mannose-6-phosphate isomerase (Homo sapiens), P34949; actives 0.34% (n = 190,000); activation factor at 20 µM; coupled PMI enzyme assay, resazurin fluorescence, 20 min; stronger effect = higher value; 1 = untreated enzyme, 0 = substrate-free blank;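 active = activation factor of 2 or more at 20 µM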
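assay system = human phosphomannose isomerase with PGI, G6PDH, diaphorase coupling enzymes | quantity = 15 ng/mL PMI | incubation = enzyme reaction with compound 20 min at room temperature | medium = HEPES pH 7.4 buffer with MgCl2 and Tween-20 | compound dosing = one concentration, 20 µM, in 1% DMSO | measured by = Diaphorase-driven resazurin-to-resorufin fluorescence, excitation 544, emission 590 nm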
PTEN del growth – growth suppression of PTEN-null HCT116, primary screen, cell-based, CellTiter-Glo; HCT116 PTEN-null viability, 60 h; stronger effect = lower value; AID 827, 2007; viability, % at 10 µM; actives 1.2% (n = 140,000);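 active = viability at or below a set limit, 4 SD under the median of all tested compounds, cut at about 3.7% in these data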;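 note: PTEN knockout HCT116 line with beta catenin targeted HCT116 as companion control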
Lmaj promast – Leishmania major promastigote growth inhibition, primary screen. actives 9% (n = 200,000). inhibition, % at 10 µM. Leishmania major promastigotes, resazurin fluorescence viability; in the data active = inhibition above about 50%;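 note: promastigotes grown with compound for 44 hours at 28 °C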
bCat KO growth – primary screen for growth suppressors in beta-catenin knockout HCT116 cells (colon tumor, human); actives 1.5% (n = 140,000); viability, % at 10 µM; AID 818, 2007; HCT116 beta-catenin knockout viability, CellTiter-Glo, 60 h; stronger effect = lower value;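 active = viability at or under a set limit, the compound median less 4 SD, cut at about 6% in these data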;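 note: 0% = Hyamine 1622 control at 20 µM and 100% = untreated cell control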
The depositor's hits bear a star; . = not tested or not shown. Hits are enriched below; roughly 9.6% of the tested compounds scored in any of these assays.

SMILES	PMI act	PMI act hi M6P	PTEN del growth	Lmaj promast	bCat KO growth
Cc1csc(N(C(=O)CCNC(=O)c2ccc([N+](=O)[O-])cc2)c2ccccc2)n1	0.9	0.9	95	64*	105
Cc1nc2cc(-c3ccccc3)nn2c(C)c1CCC(=O)NCc1ccco1	1.1	1.1	95	2	96
O=C(NC(Cc1ccccc1)C(=O)O)c1ccc(S(=O)(=O)N2CCCCC2)cc1 (stereo not given)	1.1	1.1	106	55*	114
O=c1c2cn[nH]c2[nH]c(=S)n1-c1ccccc1F	1.1	1.1	95	-5	101
Cc1ccc(NC(=O)c2ccc3c(c2)OCCO3)cc1S(=O)(=O)Nc1cccc(Cl)c1	0.7	0.8	46	41	54
Cc1nccn1S(=O)(=O)c1ccc(Br)cc1Br	1	1	94	86*	89
COc1ccc(/C=N/NC(=O)c2ccncc2)cc1Cn1nc([N+](=O)[O-])c(Br)c1C	1	1.1	.	2	.
Nc1cccnc1Sc1cccc(Cl)c1	0.6	0.3	95	4	103
Cc1ccc(S(=O)(=O)/C(C#N)=C/c2c(N3CC(C)OC(C)C3)nc3c(C)cccn3c2=O)cc1 (stereo not given)	0.8	0.9	104	97*	93
O=C(c1nc2ccccn2c1CN1CCC(Cc2ccccc2)CC1)N1CCCC1	0.9	1	.	69*	.
COc1ccc(NC(=O)CN2C(=O)CSC(C)C2=O)cc1 (stereo not given)	1.1	1.1	.	-5	.
CCC1=NN(C(=O)CCc2ccccc2O)C(O)(C(F)(F)F)C1 (stereo not given)	0.9	1	110	0	98
Fc1cccc2sc(Nc3nc4cc5c(cc4s3)OCO5)nc12	0.9	0.9	66	60*	66
CC1CC(C)CN(CC(O)COc2ccc3c(c2)CCC3)C1 (stereo not given)	1.1	1.1	81	89*	84
O=S(=O)(c1ccc(NC(=S)N/N=C/c2ccc(Oc3ccccc3)cc2)cc1)N1CCOCC1	1.1	1.1	.	-10	.
O=S(=O)(Nn1cnnc1)c1ccc(F)cc1	1.2	1.1	.	-4	.
Cc1ccc2sc(-c3ccc(NC(=O)CCN4C(=O)c5ccccc5C4=O)cc3)nc2c1	1	1.1	82	-5	89
O=C(/C=C/c1cccs1)Nc1ccncc1	1	1	95	3	97
Clc1ccc(COc2ccccc2CNCc2cccnc2)cc1	1.1	1.1	63	99*	60
Cn1c(=O)c2c(nc(SCCCO)n2Cc2ccccc2Cl)n(C)c1=O	1	0.9	91	3	88
CCCN1C(=O)c2cccc3c(N4CCCCC4)ccc(c23)C1=O	0.9	0.9	70	73*	67
Cc1ccc(NC(=O)COC(=O)c2ccc(OCc3c(C)noc3C)cc2)cc1S(=O)(=O)N1CCOCC1	0.9	0.9	99	-8	96
O=C1c2cccc3c([N+](=O)[O-])ccc(c23)C(=O)N1c1ccccn1	1.2	1.7	1.4*	100*	1.6*
COC(=O)CN1C(c2ccccc2)=Nc2ccc(Cl)cc2C1c1ccccc1 (stereo not given)	1	1	63	33	76
CCOC(=O)C1CCN(C(=O)Nc2ccc3nc(-c4ccco4)c(-c4ccco4)nc3c2)CC1	1.1	1.3	77	96*	76
SMILES	PMI act	PMI act hi M6P	PTEN del growth	Lmaj promast	bCat KO growth
Cc1cc(=O)c(C(=O)O)nn1-c1ccccc1	1	0.9	.	-5	.
CCOC(=O)c1ccccc1Oc1c(F)c(F)nc(NCCO)c1F	0.8	0.7	83	82*	76
Cc1cc(=O)oc2cc(OCc3ccc(S(=O)(=O)N4CCOCC4)cc3)ccc12	0.9	0.9	82	80*	96
CCN1CCN(c2cc(C)c3cc(NC(=O)c4ccc(Br)o4)ccc3n2)CC1	1	1.1	9	100*	8
OCC1(Cc2ccccc2)CCN(Cc2cnc(-c3cccc4ccccc34)nc2)CC1	0.9	0.9	.	10	.
Cc1ccc2c(n1)sc1c(-c3ccc(Br)cc3)c(C#N)c(N)nc12	1	1.1	3.2*	3	9
CCNC(=S)NC1CC2CCCC(C1)N2Cc1ccco1 (stereo not given)	0.9	1	100	-5	108
COc1cccc(CC(NC(C)=O)C(=O)NC2CCN(c3nnnn3-c3ccccc3)CC2)c1OC (stereo not given)	1	1	.	-2	.
CCOC(=O)C1(CCOc2ccccc2)CCN(Cc2ccc(NC(C)=O)cc2)CC1	0.9	0.9	.	87*	.
CN1C(=C2C(=O)OC(C)(C)OC2=O)Sc2ccccc21	1.1	1	106	99*	87
CC(=O)C(N=Nc1ccccc1)(Sc1nnc(-c2ccccc2)n1-c1ccccc1)C(C)=O	1	1	48	19	58
O=C(COc1ccccc1)N/N=C/c1cc2c(cc1[N+](=O)[O-])OCO2	1.6	1.9	106	10	92
CCc1[nH]nc2c1C(C1C=CCCC1)C(C#N)=C(N)O2 (stereo not given)	0.9	0.9	.	97*	.
O=C(/C=C/c1ccc(Cl)cc1)c1cccnc1	1	1	0.7*	100*	0.5*
CCCCN1C=CC(=C2C(=O)c3ccccc3C2=O)C=C1	1.2	1.2	.	53*	.
CC(=O)NC(Cc1c[nH]c2ccccc12)C(=O)OCC(=O)N1CCCCCC1 (stereo not given)	1	1	.	-1	.
O=C(Oc1c(Cl)cc(Cl)c2cccnc12)c1cccc([N+](=O)[O-])c1	0.7	0.8	10	70*	4.4*
N#CCC(=O)Nc1ncc(Cc2ccccc2Cl)s1	1.1	0.9	.	-4	.
CS(=O)(=O)N(Cc1ccccc1)c1ccc(C(=O)NCCSc2ccccn2)cc1	0.8	1	80	60*	87
CCNC(=O)N1CCNC(=O)C1CC(=O)OC (stereo not given)	0.9	0.9	95	-6	99
O=C(N/N=C/c1ccco1)c1cccc([N+](=O)[O-])c1	1	1.1	99	-10	99
CCC(C)c1ccc2oc(-c3ccc(NC(=O)c4ncn[nH]4)cc3)nc2c1 (stereo not given)	1.1	1	78	65*	67
COc1cnc(-c2ccccn2)nc1Sc1cccc(Cl)c1	0.9	1	8	100*	8
CCC(C)c1ccc(OCCn2ccnc2)cc1 (stereo not given)	1.1	1	82	60*	74
